Data from ChEMBL document CHEMBL2029346, “Discovery and synthesis of hydronaphthoquinones as novel proteasome inhibitors” (J Med Chem, 2012).
Active and inactive are the calls of the source. No cut-off for these calls is given here.

How the values were obtained:
[1] = Inhibition of chymotrypsin-like activity of proteasome at 10 uM by fluorogenic assay; type: subcellular
Summary of the method: (§1)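 Purified rabbit 20S proteasome; CT-L activity measured by fluorogenic assay. Compounds were first screened for % CT-L inhibition, then dose-response runs gave IC50.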

[2] = Inhibition of trypsin-like activity of proteasome at 10 uM by fluorogenic assay; type: subcellular
[3] = Inhibition of chymotrypsin-like activity of proteasome by fluorogenic assay; type: subcellular; summary of the method: as §1
[4] = Inhibition of trypsin-like activity of proteasome by fluorogenic assay; type: subcellular
[5] = Inhibition of chymotrypsin-like activity of proteasome in human MDA-MB-231 cells after 48 hrs
Summary of the method: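 MDA-MB-231 cells exposed to a range of concentrations or DMSO vehicle for 48 h, then lysed (Tris pH 8.0, EDTA, NaCl, 0.5% NP-40). CT-L activity was measured fluorogenically using 5 μg lysate; IC50 derived.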

[6] = Inhibition of chymotrypsin-like activity of proteasome in human MDA-MB-468 cells after 48 hrs
Summary of the method: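 MDA-MB-468 cells grown in DMEM with 10% FCS, penicillin/streptomycin, at 37 °C in 5% CO2. They were exposed to a range of concentrations or DMSO vehicle for 48 h, lysed in Tris pH 8.0/EDTA/NaCl/0.5% NP-40 for 30 min at 4 °C, and spun at 12000g. CT-L activity was read fluorogenically on 5 μg lysate, with lysate replacing purified proteasome.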

[7] = Inhibition of postglutamylpeptidase hydrolysis-like activity of proteasome by fluorogenic assay; type: subcellular
Oryctolagus cuniculus [8] = organism: Oryctolagus cuniculus; test: Irreversible inhibition of rabbit 20S proteasome activity at 10 uM after 30 mins measured after 0.5 to 18 hrs of dialysis
Summary of the method: (§2)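 Compound at 10 μM or 0.1% DMSO was preincubated with 1.5 nM rabbit 20S proteasome in 50 mM Tris-HCl pH 7.6 for 30 min at room temperature. Mixtures were dialysed (3500 MWCO) against the same buffer at 4 °C and sampled at 0, 0.5, 1, 4, 8 and 18 h. CT-L activity was normalized to DMSO control.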

Oryctolagus cuniculus [9] = organism: Oryctolagus cuniculus; test: Inhibition of rabbit 20S proteasome activity at 10 uM after 30 mins
Summary of the method: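 Purified rabbit 20S proteasome (1.5 nM final) was preincubated with compound at 10 μM, or 0.1% DMSO vehicle, in 50 mM Tris-HCl pH 7.6 at room temperature for 30 min. Chymotrypsin-like activity was then read by fluorogenic assay before dialysis (t = 0) and normalized to the DMSO control.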

Oryctolagus cuniculus [10] = organism: Oryctolagus cuniculus; test: Irreversible inhibition of rabbit 20S proteasome activity at 10 uM after 30 mins measured after 4 hrs of dialysis; summary of the method: as §2
[11] = Inhibition of chymotrypsin-like activity of proteasome in human MDA-MB-468 cells after 11 hrs by fluorogenic assay in whole cell extracts; conditions: MDA-MB-468, 11 h
MDA-MB-468 [12] = test: Antiproliferative activity against human MDA-MB-468 cells after 11 hrs by MTT assay; type: functional, cell-based; conditions: MDA-MB-468, 11 h
Summary of the method: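 MDA-MB-468 human breast cancer cells grown in DMEM with 10% FCS and penicillin/streptomycin at 37 °C, 5% CO₂. Cells plated, attached overnight, then exposed to varying compound concentrations or vehicle (DMSO) for 11 h.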

MDA-MB-468 [13] = test: Inhibition of chymotrypsin-like activity of proteasome in human MDA-MB-468 cells assessed as accumulation of ubiquitinated cellular proteins after 11 hrs by Western blotting
Summary of the method: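 MDA-MB-468 cells (DMEM, 10% FCS, 37 °C, 5% CO2) given varying concentrations or DMSO for 11 h, then lysed in NP-40 buffer. Lysate (30 μg) was run on SDS-PAGE, transferred to nitrocellulose, probed with anti-ubiquitin, and detected by ECL.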

inhibition [1]	IC50 [3]	IC50 [4]	SMILES	other results
> 70%			O=S(=O)(Nc1cc(Sc2ncn[nH]2)c(O)c2ccccc12)c1cccs1	inhibition [2]: < 70%
	> 100000 nM		O=C(O)CSc1ccc(NS(=O)(=O)c2cccs2)c2ccccc12	
> 70%	300 nM	2000 nM	O=S(=O)(Nc1cc(Sc2ncn[nH]2)c(O)c2ccccc12)c1ccc2ccccc2c1	
> 70%	510 nM	200 nM	O=S(=O)(Nc1cc(Sc2nnn[nH]2)c(O)c2ccccc12)c1cccs1	
> 70%	4050 nM		O=C(O)c1ccccc1Sc1cc(NS(=O)(=O)c2cccs2)c2ccccc2c1O	inhibition [2]: < 70%
> 70%	230 nM	1850 nM	O=S(=O)(Nc1cc(Sc2nnn[nH]2)c(O)c2ccccc12)c1ccc(C2CCCCC2)cc1	
> 70%	570 nM	750 nM	O=S(=O)(Nc1cc(Sc2nnn[nH]2)c(O)c2ccccc12)c1ccc(Cl)cc1	
> 70%	2470 nM	7200 nM	O=S(=O)(Nc1cc(Sc2ncn[nH]2)c(O)c2ccccc12)c1ccc(-c2ccc(C(F)(F)F)cc2)cc1	
	> 30000 nM		O=S(=O)(Nc1cc(I)c(O)c2ccccc12)c1cccs1	
> 70%	540 nM	570 nM	O=S(=O)(Nc1cc(Sc2nnn[nH]2)c(O)c2ccccc12)c1ccc(Cl)c(Cl)c1	
> 70%	1610 nM		O=S(=O)(Nc1cc(Sc2ncn[nH]2)c(O)c2ccccc12)c1ccn(S(=O)(=O)c2ccccc2)c1	inhibition [2]: < 70%
> 70%	280 nM	4220 nM	O=S(=O)(Nc1cc(Sc2ncn[nH]2)c(O)c2ccccc12)c1ccc(-c2ccccc2)cc1	
	> 10000 nM		CCOC(=O)CSc1cc(NS(=O)(=O)c2cccs2)c2ccccc2c1O	
> 70%	1970 nM		O=S(=O)(Nc1cc(Sc2ncn[nH]2)c(O)c2ccccc12)c1ccc(S(=O)(=O)c2ccccc2)s1	inhibition [2]: < 70%
> 70%	220 nM	1300 nM	O=S(=O)(Nc1cc(Sc2nnn[nH]2)c(O)c2ccccc12)c1ccc(Oc2ccccc2)cc1	
	> 5000 nM		CNC(=O)CCSc1cc(NS(=O)(=O)c2cccs2)c2ccccc2c1O	
	> 100000 nM		O=C(O)COc1cc(NS(=O)(=O)c2cccs2)c2ccccc2c1O	
> 70%	650 nM		O=S(=O)(Nc1cc(Sc2ncn[nH]2)c(O)c2ccccc12)c1cccc2ccccc12	inhibition [2]: < 70%
> 70%	400 nM	1350 nM	O=S(=O)(Nc1cc(Sc2nnn[nH]2)c(O)c2ccccc12)c1ccc2ccccc2c1	
> 70%	480 nM	1550 nM	O=S(=O)(Nc1cc(Sc2nnn[nH]2)c(O)c2ccccc12)c1ccc(-c2ccccn2)s1	
> 70%	220 nM	4800 nM	O=S(=O)(Nc1cc(Sc2nnn[nH]2)c(O)c2ccccc12)c1ccc(-c2ccccc2)cc1	
> 70%	4200 nM		Cn1nnnc1Sc1cc(NS(=O)(=O)c2cccs2)c2ccccc2c1O	inhibition [2]: < 70%
	> 5000 nM		CN(C)C(=O)CCSc1cc(NS(=O)(=O)c2cccs2)c2ccccc2c1O	
	> 5000 nM		CCOc1cc(NS(=O)(=O)c2cccs2)c2ccccc2c1O	
> 70%	150 nM	4200 nM	O=S(=O)(Nc1cc(Sc2ncn[nH]2)c(O)c2ccccc12)c1ccc(Oc2ccccc2)cc1	

More lines, now with the values behind:

SMILES	inhibition [1]	IC50 [3]	IC50 [4]	other results
CCSc1cc(NS(=O)(=O)c2cccs2)c2ccccc2c1O		> 5000 nM		
O=S(=O)(Nc1cc(Sc2nnn[nH]2)c(O)c2ccccc12)c1ccc(-c2ccccc2)s1	> 70%	230 nM	550 nM	
O=C(O)CCSc1cc(NS(=O)(=O)c2cccs2)c2ccccc2c1O		5700 nM		
O=S(=O)(Nc1cc(Sc2ncn[nH]2)c(O)c2ccccc12)c1ccc(C2CCCCC2)cc1	> 70%	300 nM	7000 nM	
CCCCCc1ccc(S(=O)(=O)Nc2cc(Sc3nnn[nH]3)c(O)c3ccccc23)cc1	> 70%	470 nM	1450 nM	
O=C(O)CSc1cc(NS(=O)(=O)c2cccs2)c2ccccc2c1O	> 70%	3000 nM		IC50 [5]: 3540 nM; IC50 [6]: 7220 nM; IC50 [7]: 8100 nM; inhibition (Oryctolagus cuniculus [8]): Active; inhibition (Oryctolagus cuniculus [9]): 68%; inhibition [2]: < 70%
O=S(=O)(Nc1cc(Cl)c(O)c2ccccc12)c1cccs1		> 30000 nM		
O=C(O)CS(=O)(=O)c1cc(NS(=O)(=O)c2cccs2)c2ccccc2c1O		> 100000 nM		
O=S(=O)(Nc1cc(SCCO)c(O)c2ccccc12)c1cccs1		> 5000 nM		
CC(C)C[C@H](NC(=O)[C@H](Cc1ccccc1)NC(=O)c1cnccn1)B(O)O				inhibition (Oryctolagus cuniculus [10]): inactive; inhibition (Oryctolagus cuniculus [9]): 87%
O=S(=O)(Nc1cc(Sc2nnn[nH]2)c(O)c2ccccc12)c1ccc(-c2ccc(F)cc2)cc1	> 70%	230 nM	2000 nM	
O=S(=O)(Nc1cc(Br)c(O)c2ccccc12)c1cccs1		> 30000 nM		
O=S(=O)(Nc1cc(Sc2nnn[nH]2)c(O)c2ccccc12)c1ccccc1	> 70%	600 nM	1380 nM	
O=S(=O)(Nc1cc(Sc2nnn[nH]2)c(O)c2ccccc12)c1ccc(Cl)s1	> 70%	630 nM	1100 nM	
O=S(=O)(Nc1cc(Sc2ncn[nH]2)c(O)c2ccccc12)c1ccc(-c2ccccc2)s1	> 70%	730 nM	2350 nM	
COc1ccc(-c2ccc(S(=O)(=O)Nc3cc(Sc4nnn[nH]4)c(O)c4ccccc34)cc2)cc1	> 70%	400 nM	2800 nM	
O=S(=O)(Nc1ccc(O)c2ccccc12)c1cccs1		> 30000 nM		
O=S(=O)(Nc1cc(Sc2nnn[nH]2)c(O)c2ccccc12)c1ccc(-c2ccc(C(F)(F)F)cc2)cc1	> 70%	880 nM	1140 nM	IC50 [5]: 440 nM; IC50 [6]: 1010 nM; IC50 [11]: 15600 nM; IC50 (MDA-MB-468 [12]): 17000 nM; inhibition (MDA-MB-468 [13]): Dose-dependent effect; inhibition (Oryctolagus cuniculus [8]): Active; inhibition (Oryctolagus cuniculus [9]): 73%
O=S(=O)(Nc1cc(Sc2ncn[nH]2)c(O)c2ccccc12)c1ccc(-c2ccc(F)cc2)cc1	> 70%	180 nM	2370 nM	
